Consider two compounds from ChEMBL document CHEMBL4325910, “Design and synthesis of rosiglitazone-ferulic acid-nitric oxide donor trihybrids for improving glucose tolerance” (Eur J Med Chem, 2019).

The nature of series [1]: Metabolic stability in human liver microsomes measured immediately after compound addition in presence of NADPH by HPLC analysis. The series is classed as ADME, Microsome. The settings on record: read-out: Stability. The method, boiled down:
(§1)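 Compound (100 mM DMSO stock) was added in triplicate to 0.1 M phosphate buffer pH 7.4 with 3.3 mM MgCl2 and human liver microsomes, then preincubated 5 min at 37 °C. NADPH (1.3 mM stock) was added and incubation continued 0, 0.5, 1, 2 or 6 h. Acetonitrile quench, then HPLC at 254 nm.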
In general terms: Microsomes from liver hold many membrane-bound enzymes, among them those of drug oxidation.

For series [2], the system named is Mus musculus. The series is described as follows: Antidiabetic activity in spontaneous db/db BKS.Cg-Dock7m +/+ Leprdb/J mouse assessed as decrease in blood glucose AUC at 10 to 20 mg/kg, po administered as daily dose via gavage for 18 days measured on day 12 up to 120 mins post glucose challenge by oral glucose tolerance test. The series is classed as functional, organism-based. The method, boiled down: (§2)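 Male db/db mice (BKS.Cg-Dock7m +/+ Leprdb/J), 6 weeks old on purchase, randomized, n=8 per group. Dosed by gavage in 0.5% CMC-Na daily for 18 consecutive days. Vehicle-dosed db/db and C57BL/6 mice served as model and control. Fasting glucose was read by glucometer every three days. On day 12, after an overnight fast, 2 g/kg glucose was given orally. Blood glucose was read at 0–120 min and AUC calculated. Mean ± SEM.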

Series [3] is described as follows: Toxicity in spontaneous db/db BKS.Cg-Dock7m +/+ Leprdb/J mouse assessed as body weight gain at 13.5 umol/kg, po administered as daily dose via gavage treated for 18 days measured post last dose (reference value: 5.6 +/- 2.1 g). The settings on record: in vivo, 432 h. The format is organism-based.
The test system of series [4] is Mus musculus. The series is described as follows: Effect on lipid metabolism in spontaneous db/db BKS.Cg-Dock7m +/+ Leprdb/J mouse assessed as increase in serum HDL level at 27 umol/kg, po administered as daily dose via gavage for 18 days. The series is classed as functional, organism-based. The method, boiled down: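 db/db mice were gavaged daily for 18 days in 0.5% CMC-Na (n=8 per group), with a vehicle model group. On day 19, blood was collected and serum prepared by centrifugation. Serum triglyceride and HDL were then measured.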

For series [5], the system named is 3T3-L1. The series is described as follows: Induction of nitric oxide mediated increase in insulin-stimulated 2-NBDG uptake in TNF-alpha-induced insulin resistant mouse 3T3L1 cells at 3 to 10 uM preincubated for 48 hrs followed by 2-NBDG addition measured after 30 mins in presence of nitric oxide scavenger C-PTIO by fluorescence assay. The series is classed as functional, cell-based. The method, boiled down:
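Day-8 differentiated 3T3-L1 adipocytes received TNF-α (4 ng/mL) daily for 4 days. They were pretreated in triplicate for 48 h (C-PTIO 20 μM where indicated), then given 100 μM 2-NBDG at 37 °C for 30 min in the dark, with or without insulin. After KRP washes, fluorescence was read at Ex/Em 485/515 nm. Three experiments, mean ± SD.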

Series [6] can be described thus: Metabolic stability in human liver microsomes after 6 hrs in presence of NADPH by HPLC analysis. The format is ADME, Microsome. The settings on record: read-out: Stability. In a few lines:
as §1

For series [7], the system named is Platelet. The series can be described thus: Antiplatelet activity in platelet rich plasma (unknown origin) assessed as inhibition of ADP-induced platelet aggregation at 0.2 mM relative to control. The format is functional.
Series [8] has as its system Mus musculus. The series can be described thus: Antidiabetic activity in spontaneous db/db BKS.Cg-Dock7m +/+ Leprdb/J mouse assessed as decrease in blood glucose AUC at 10 mg/kg, po administered as daily dose via gavage for 18 days measured on day 12 up to 120 mins post glucose challenge by oral glucose tolerance test. The series is classed as functional, organism-based. In a few lines:
as §2

Series [9] has as its system 3T3-L1. The series is described as follows: Inhibition of ROS production in TNF-alpha-induced insulin resistant mouse 3T3L1 cells at 10 uM after 48 hrs by DCFH-DA dye-based fluorescence assay. The format is functional, cell-based.
Series [10] deals with Mus musculus. The series is described as follows: Cardioprotective activity in db/db BKS.Cg-Dock7m +/+ Leprdb/J mouse assessed as decrease in serum cTnI level at 27 umol/kg, po administered as daily dose via gavage for 18 days by ELISA. The format is functional, organism-based. In a few lines:
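db/db mice were gavaged daily for 18 days in 0.5% CMC-Na, with vehicle-treated model and C57BL/6 control groups. Tail vein blood was collected and serum TNF-α and cTnI measured by commercial ELISA kits. Six individual experiments, mean ± SD, one-way ANOVA.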

Series [11] concerns 3T3-L1. The series can be described thus: Induction of superoxide dismutase level in TNF-alpha-induced insulin resistant mouse 3T3L1 cells at 10 uM after 48 hrs. The format is functional, cell-based. In a few lines:
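3T3-L1 preadipocytes were differentiated, and mature adipocytes made insulin resistant with TNF-α (4 ng/mL) daily for 4 days. Cells were then treated in triplicate for 48 h, with or without 20 μM C-PTIO. Lysate GSH, SOD and MDA were measured with kits. Three experiments, mean ± SD.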

The nature of series [12]: Metabolic stability in Sprague-Dawley rat plasma after 24 hrs by HPLC analysis.

SMILES strings stand for the structures. Calls of active or inactive are those of the source. The calls are words filed in the database; no cut-off is given here.

By inhibition is commonly meant the relative decrease from the control value, in per cent. As to `CCN(CC)/[N+]([O-])=N/OCOC(=O)/C=C/c1ccc(OC(=O)OCN2C(=O)SC(Cc3ccc(OCCN(C)c4ccccn4)cc3)C2=O)c(OC)c1` (configuration not stated), in [1], the remaining at 0 h was determined as 100%. Also, the outcome in [2] and in [4] was Active. In [3], the Activity stood at 4 g. Besides, in series [5], the outcome was inactive. Further, the remaining at 6 h in series [6] stood at 82%. Further, the inhibition at 200 µM in [7] worked out at 9.9%.

Take `CN(CCOc1ccc(CC2SC(=O)NC2=O)cc1)c1ccccn1` (configuration not stated) [ROSIGLITAZONE]: the outcome in [8], in series [10] and in [11] was Active. The inhibition result in [9] is “Active”. Further, the Stability in series [12] is given as 39%.
